For assay [1], the system named is Mus musculus. The assay is described as follows: Inhibition of hepatic lipogenesis in C57BL/6 mouse supplemented with normal chow diet assessed as decrease in ChREBP protein expression at 20 mg/kg/day, ip administered for 1 week measured by western blot analysis. The class given is functional, organism-based. Particulars: time 1.0 weeks. An outline of the steps:
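Normal-chow male C57BL/6 mice, 8 weeks old, were injected ip at 20 mg·kg−1·day−1 daily for 7 days or given vehicle. Liver tissue was homogenized in lysis buffer, and FAS and ChREBP protein were assessed by western blot. n = 5–9.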
A general note: A western blot detects proteins with antibodies after separation by electrophoresis.

Assay [2] relates to Mus musculus. The assay is described as follows: Inhibition of lipogenesis in C57BL/6 mouse supplemented with high-fat diet assessed as decrease in weight of inguinal white adipose tissue (iWAT) at 20 mg/kg/day, ip administered for 1 week. Conditions: time 1.0 weeks. The assay is classed as functional, organism-based. The method in brief: (§1)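 Male C57BL/6 mice were fed high-fat diet for 14 weeks from 5 weeks of age, then injected ip with 20 mg·kg−1·day−1 for 7 days or given vehicle. Epididymal and inguinal WAT were weighed, examined by H&E, and analysed. Transcripts were measured by Trizol/SYBR Green RT-qPCR; proteins by western blot. n = 5–9; mean ± SEM.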

In assay [3] the test system is Mus musculus. Briefly: Anti-obesity activity in 6 hrs fasted C57BL/6 mouse supplemented with normal chow diet assessed as effect on fasting blood glucose at 20 mg/kg/day, ip administered for 1 week. Particulars: time 1.0 weeks. The assay is classed as functional, organism-based. The method in brief:
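8-week-old male C57BL/6 mice on normal chow, ip 20 mg·kg−1·day−1 for 7 days. Blood glucose measured randomly fed or after 6 h or 16 h fasting, as the line states. Mean ± SEM, n = 5–9.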

For assay [4], the system named is Mus musculus. Briefly: Inhibition of lipogenesis in C57BL/6 mouse supplemented with normal chow diet assessed as effect on MCAD mRNA expression at 20 mg/kg/day, ip administered for 1 week measured by RT-qPCR assay. Conditions: time 1.0 weeks. The class given is functional, organism-based. An outline of the steps: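 Eight-week-old male C57BL/6 mice on normal chow were given 20 mg·kg−1·day−1 ip daily for 7 days or vehicle. Epididymal WAT was collected. Lipogenic, adipogenic and fatty-acid-oxidation transcripts were quantified by Trizol extraction and SYBR Green RT-qPCR. FAS, ACC, PPARγ and C/EBPα protein were assessed by western blot. n = 5–9; mean ± SEM.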
A general note: Real-time PCR tracks product formation cycle by cycle.

Assay [5] deals with Adipocyte. Briefly: Inhibition of lipogenesis in mouse adipocytes isolated stromal vascular cells assessed as decrease in PPARgamma mRNA expression measured after 24 hrs by RT-qPCR assay. The assay is classed as functional, cell-based. The method in brief:
(§2)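 Stromal vascular cells from inguinal WAT of C57BL/6 mice, grown in DMEM/F12 + 10% FBS at 37 °C, 10% CO2. At confluence, induced 48 h with 5 μg/ml insulin, 1 μM dexamethasone, 0.5 mM isobutylmethylxanthine, then 6 days in 5 μg/ml insulin; fully differentiated day 8. Mature adipocytes exposed to inhibitor 24 h. Total RNA by Trizol, SYBR Green RT-qPCR; protein by western blot.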

Assay [6] deals with Hepatocyte. The assay is described as follows: Inhibition of glucogenesis in mouse primary hepatocytes stimulated with 100 uM 8-Br-cAMP assessed as decrease in PEPCK protein expression at 3 uM in presence of cAMP measured after 16 hrs by western blot.
The subject of assay [7] is Adipocyte. The assay is described as follows: Inhibition of lipogenesis in mouse adipocytes isolated stromal vascular cells assessed as decrease in ChREBP mRNA expression measured after 24 hrs by RT-qPCR assay. The assay is classed as functional, cell-based. The method in brief: as §2
The subject of assay [8] is Mus musculus. Briefly: Inhibition of lipogenesis in C57BL/6 mouse supplemented with high-fat diet assessed as decrease in DGAT2 mRNA expression at 20 mg/kg/day, ip administered for 1 week measured by RT-qPCR assay. The class given is functional, organism-based. Conditions: time 1.0 weeks. The method in brief: as §1
In assay [9] the test system is Mus musculus. Briefly: Inhibition of lipogenesis in C57BL/6 mouse supplemented with high-fat diet assessed as decrease in PPARgamma mRNA expression at 20 mg/kg/day, ip administered for 1 week measured measured by RT-qPCR assay. Particulars: time 1.0 weeks. The assay is classed as functional, organism-based. The method in brief: as §1
Assay [10] concerns the target T1, CREB-binding protein/Histone acetyltransferase p300 (Homo sapiens) (UniProt Q09472+Q92793). Briefly: Inhibition of CBP/p300 in mouse primary hepatocytes stimulated with 100 uM 8-Br-cAMP assessed as effect on COP1 protein expression at 3 uM measured after 12 hrs by western blot analysis. The class given is cell-based. Conditions: Primary hepatocyte.
Assay [11] has as its target T1, CREB-binding protein/Histone acetyltransferase p300 (Homo sapiens). The assay is described as follows: Inhibition of CBP/p300 in mouse primary hepatocytes stimulated with 100 uM 8-Br-cAMP assessed as decrease in FOXO1 abundance in nucleus at 3 uM. Particulars: Primary hepatocyte. The assay is classed as cell-based. An outline of the steps:
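Primary mouse hepatocytes treated with 3 μM compound and 100 μM 8-Br-cAMP. Nuclear and cytoplasmic fractions separated with a commercial kit; FOXO1 detected by western blot.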

For assay [12], the system named is Hepatocyte. Briefly: Inhibition of lipogenesis in mouse primary hepatocytes assessed as increase in FGF21 mRNA expression at 3 uM in presence of 100 nM insulin and 5 to 25 mM glucose measured after 18 hrs by RT-qPCR assay. The class given is functional, cell-based. The method in brief: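 Primary hepatocytes isolated from C57BL/6 mice by two-step perfusion. Cells incubated 18 h with 3 μM inhibitor, with 0 or 100 nM insulin and 5 or 25 mM glucose. Transcripts quantified by SYBR Green RT-qPCR after Trizol RNA extraction; proteins by western blot of lysates. Mean ± SEM.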

For assay [13], the system named is Mus musculus. Briefly: Inhibition of lipogenesis in C57BL/6 mouse supplemented with high-fat diet assessed as decrease in ACC mRNA expression at 20 mg/kg/day, ip administered for 1 week measured by RT-qPCR assay. Conditions: time 1.0 weeks. The class given is functional, organism-based. The method in brief: as §1
Assay [14] has as its system Mus musculus. Briefly: Inhibition of lipogenesis in C57BL/6 mouse supplemented with high-fat diet assessed as decrease in FASN mRNA expression at 20 mg/kg/day, ip administered for 1 week measured by RT-qPCR assay. The assay is classed as functional, organism-based. Particulars: time 1.0 weeks. The method in brief:
as §1

The subject of assay [15] is Mus musculus. The assay is described as follows: Inhibition of lipogenesis in C57BL/6 mouse supplemented with high-fat diet assessed as decrease in SCD1 mRNA expression at 20 mg/kg/day, ip administered for 1 week measured by RT-qPCR assay. The assay is classed as functional, organism-based. Conditions: time 1.0 weeks. An outline of the steps: as §1
Assay [16] relates to Hepatocyte. The assay is described as follows: Inhibition of glucogenesis in mouse primary hepatocytes stimulated with 100 uM 8-Br-cAMP assessed as effect on FOXO1 mRNA expression at 3 uM measured after 8 hrs by RT-qPCR assay. The class given is functional, cell-based. An outline of the steps: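 Primary mouse hepatocytes treated with 3 μM compound and 100 μM 8-Br-cAMP for 8 h. Trizol RNA, SYBR Green RT-qPCR of the named transcript. Mean ± SEM, three independent experiments.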

The target of assay [17] is T1, CREB-binding protein/Histone acetyltransferase p300 (Homo sapiens). Briefly: Inhibition of CBP/p300 in mouse primary hepatocytes stimulated with 100 uM 8-Br-cAMP assessed as decrease in FOXO1 protein expression at 3 uM in presence of 10 uM MG132. Particulars: Primary hepatocyte. The assay is classed as cell-based. An outline of the steps: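 Primary mouse hepatocytes exposed to 100 μM 8-Br-cAMP, 3 μM compound, 10 μg/ml cycloheximide and 10 μM MG132. FOXO1 protein measured by western blot, band intensity quantified. Three independent experiments.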

Assay [18] deals with Mus musculus. The assay is described as follows: Inhibition of hepatic lipogenesis in C57BL/6 mouse supplemented with normal chow diet assessed as decrease in triglyceride level at 20 mg/kg/day, ip administered for 1 week measured by Oil red O staining method. Conditions: time 1.0 weeks. The class given is functional, organism-based.
For assay [19], the target named is T1, CREB-binding protein/Histone acetyltransferase p300 (Homo sapiens). Briefly: Inhibition of CBP/p300 in human HepG2 cells stimulated with 100 uM 8-Br-cAMP assessed as induction of FOXO1 deacetylation at 3 uM measured after 6 hrs. The assay is classed as cell-based. The method in brief: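 HepG2 cells given 3 μM compound and 100 μM 8-Br-cAMP for 6 h. Endogenous FOXO1 immunoprecipitated and its acetylation detected by immunoblot.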

This is an account of results in ChEMBL document CHEMBL5674890, “Selective inhibition of CBP/p300 HAT by A-485 results in suppression of lipogenesis and hepatic gluconeogenesis” (Cell Death Dis, 2020).

Molecules are shown by their SMILES. Activity calls are given as the source filed them. The calls are words filed in the database; no cut-off is given here.

T1 sequence (Q09472 whole entry, looked up): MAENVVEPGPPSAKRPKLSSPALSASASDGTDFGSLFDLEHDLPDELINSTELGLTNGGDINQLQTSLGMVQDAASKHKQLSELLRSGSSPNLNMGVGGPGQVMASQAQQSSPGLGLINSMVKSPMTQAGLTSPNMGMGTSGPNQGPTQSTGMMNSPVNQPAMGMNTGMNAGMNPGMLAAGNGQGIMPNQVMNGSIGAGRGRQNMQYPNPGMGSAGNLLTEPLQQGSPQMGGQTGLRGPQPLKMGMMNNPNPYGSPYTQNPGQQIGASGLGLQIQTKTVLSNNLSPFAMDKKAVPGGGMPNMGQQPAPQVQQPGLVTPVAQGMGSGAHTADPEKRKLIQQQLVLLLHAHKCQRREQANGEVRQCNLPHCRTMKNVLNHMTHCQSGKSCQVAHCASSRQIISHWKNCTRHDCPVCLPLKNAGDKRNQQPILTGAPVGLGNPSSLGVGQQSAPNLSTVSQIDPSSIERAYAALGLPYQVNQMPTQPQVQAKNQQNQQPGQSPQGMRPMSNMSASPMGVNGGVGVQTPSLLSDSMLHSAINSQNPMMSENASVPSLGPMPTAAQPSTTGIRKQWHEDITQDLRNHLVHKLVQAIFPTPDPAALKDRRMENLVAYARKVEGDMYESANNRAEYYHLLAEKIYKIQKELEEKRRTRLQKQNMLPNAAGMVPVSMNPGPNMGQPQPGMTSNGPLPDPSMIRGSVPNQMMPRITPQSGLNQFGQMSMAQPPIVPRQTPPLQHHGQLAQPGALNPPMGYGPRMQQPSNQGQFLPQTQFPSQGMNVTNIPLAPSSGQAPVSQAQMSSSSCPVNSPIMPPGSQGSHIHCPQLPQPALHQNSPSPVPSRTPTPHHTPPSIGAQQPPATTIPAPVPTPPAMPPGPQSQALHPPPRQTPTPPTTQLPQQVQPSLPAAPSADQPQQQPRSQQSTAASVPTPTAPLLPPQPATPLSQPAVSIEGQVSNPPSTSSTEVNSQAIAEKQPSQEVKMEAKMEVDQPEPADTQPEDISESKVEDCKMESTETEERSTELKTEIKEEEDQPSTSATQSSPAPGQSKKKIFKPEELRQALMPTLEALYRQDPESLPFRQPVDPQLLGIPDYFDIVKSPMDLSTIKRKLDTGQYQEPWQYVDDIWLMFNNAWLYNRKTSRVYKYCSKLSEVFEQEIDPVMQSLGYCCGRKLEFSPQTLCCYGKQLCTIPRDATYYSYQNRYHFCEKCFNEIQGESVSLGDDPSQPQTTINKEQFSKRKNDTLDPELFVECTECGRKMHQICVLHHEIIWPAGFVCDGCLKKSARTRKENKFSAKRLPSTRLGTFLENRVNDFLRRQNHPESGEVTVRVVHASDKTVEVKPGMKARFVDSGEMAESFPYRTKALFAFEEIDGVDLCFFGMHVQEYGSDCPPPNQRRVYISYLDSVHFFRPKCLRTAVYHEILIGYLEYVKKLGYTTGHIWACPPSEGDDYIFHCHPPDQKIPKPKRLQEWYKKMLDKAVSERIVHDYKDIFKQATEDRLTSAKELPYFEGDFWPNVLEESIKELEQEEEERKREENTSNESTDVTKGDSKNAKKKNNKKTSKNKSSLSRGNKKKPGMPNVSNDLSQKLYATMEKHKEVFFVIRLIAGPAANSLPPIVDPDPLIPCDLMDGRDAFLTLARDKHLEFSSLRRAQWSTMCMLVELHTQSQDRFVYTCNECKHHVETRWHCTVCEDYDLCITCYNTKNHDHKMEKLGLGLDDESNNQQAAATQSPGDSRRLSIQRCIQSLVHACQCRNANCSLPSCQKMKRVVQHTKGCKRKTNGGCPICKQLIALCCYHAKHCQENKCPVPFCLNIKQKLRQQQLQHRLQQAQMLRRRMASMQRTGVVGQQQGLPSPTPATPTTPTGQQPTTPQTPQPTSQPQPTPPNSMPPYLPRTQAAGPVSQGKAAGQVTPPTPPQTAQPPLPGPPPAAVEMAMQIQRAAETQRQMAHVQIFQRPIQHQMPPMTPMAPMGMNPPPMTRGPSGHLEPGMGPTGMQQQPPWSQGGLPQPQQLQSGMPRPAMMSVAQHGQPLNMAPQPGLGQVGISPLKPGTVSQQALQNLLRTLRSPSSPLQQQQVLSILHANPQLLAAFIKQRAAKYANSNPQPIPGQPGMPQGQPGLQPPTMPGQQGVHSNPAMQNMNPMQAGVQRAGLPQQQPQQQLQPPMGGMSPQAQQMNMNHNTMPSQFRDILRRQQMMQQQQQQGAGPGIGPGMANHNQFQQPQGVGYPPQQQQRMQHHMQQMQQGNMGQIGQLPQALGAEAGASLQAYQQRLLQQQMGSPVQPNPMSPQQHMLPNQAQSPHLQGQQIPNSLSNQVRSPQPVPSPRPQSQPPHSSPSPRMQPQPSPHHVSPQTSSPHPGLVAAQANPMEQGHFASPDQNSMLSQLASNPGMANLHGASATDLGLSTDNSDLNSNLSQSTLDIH
T1 sequence (Q92793 whole entry, looked up): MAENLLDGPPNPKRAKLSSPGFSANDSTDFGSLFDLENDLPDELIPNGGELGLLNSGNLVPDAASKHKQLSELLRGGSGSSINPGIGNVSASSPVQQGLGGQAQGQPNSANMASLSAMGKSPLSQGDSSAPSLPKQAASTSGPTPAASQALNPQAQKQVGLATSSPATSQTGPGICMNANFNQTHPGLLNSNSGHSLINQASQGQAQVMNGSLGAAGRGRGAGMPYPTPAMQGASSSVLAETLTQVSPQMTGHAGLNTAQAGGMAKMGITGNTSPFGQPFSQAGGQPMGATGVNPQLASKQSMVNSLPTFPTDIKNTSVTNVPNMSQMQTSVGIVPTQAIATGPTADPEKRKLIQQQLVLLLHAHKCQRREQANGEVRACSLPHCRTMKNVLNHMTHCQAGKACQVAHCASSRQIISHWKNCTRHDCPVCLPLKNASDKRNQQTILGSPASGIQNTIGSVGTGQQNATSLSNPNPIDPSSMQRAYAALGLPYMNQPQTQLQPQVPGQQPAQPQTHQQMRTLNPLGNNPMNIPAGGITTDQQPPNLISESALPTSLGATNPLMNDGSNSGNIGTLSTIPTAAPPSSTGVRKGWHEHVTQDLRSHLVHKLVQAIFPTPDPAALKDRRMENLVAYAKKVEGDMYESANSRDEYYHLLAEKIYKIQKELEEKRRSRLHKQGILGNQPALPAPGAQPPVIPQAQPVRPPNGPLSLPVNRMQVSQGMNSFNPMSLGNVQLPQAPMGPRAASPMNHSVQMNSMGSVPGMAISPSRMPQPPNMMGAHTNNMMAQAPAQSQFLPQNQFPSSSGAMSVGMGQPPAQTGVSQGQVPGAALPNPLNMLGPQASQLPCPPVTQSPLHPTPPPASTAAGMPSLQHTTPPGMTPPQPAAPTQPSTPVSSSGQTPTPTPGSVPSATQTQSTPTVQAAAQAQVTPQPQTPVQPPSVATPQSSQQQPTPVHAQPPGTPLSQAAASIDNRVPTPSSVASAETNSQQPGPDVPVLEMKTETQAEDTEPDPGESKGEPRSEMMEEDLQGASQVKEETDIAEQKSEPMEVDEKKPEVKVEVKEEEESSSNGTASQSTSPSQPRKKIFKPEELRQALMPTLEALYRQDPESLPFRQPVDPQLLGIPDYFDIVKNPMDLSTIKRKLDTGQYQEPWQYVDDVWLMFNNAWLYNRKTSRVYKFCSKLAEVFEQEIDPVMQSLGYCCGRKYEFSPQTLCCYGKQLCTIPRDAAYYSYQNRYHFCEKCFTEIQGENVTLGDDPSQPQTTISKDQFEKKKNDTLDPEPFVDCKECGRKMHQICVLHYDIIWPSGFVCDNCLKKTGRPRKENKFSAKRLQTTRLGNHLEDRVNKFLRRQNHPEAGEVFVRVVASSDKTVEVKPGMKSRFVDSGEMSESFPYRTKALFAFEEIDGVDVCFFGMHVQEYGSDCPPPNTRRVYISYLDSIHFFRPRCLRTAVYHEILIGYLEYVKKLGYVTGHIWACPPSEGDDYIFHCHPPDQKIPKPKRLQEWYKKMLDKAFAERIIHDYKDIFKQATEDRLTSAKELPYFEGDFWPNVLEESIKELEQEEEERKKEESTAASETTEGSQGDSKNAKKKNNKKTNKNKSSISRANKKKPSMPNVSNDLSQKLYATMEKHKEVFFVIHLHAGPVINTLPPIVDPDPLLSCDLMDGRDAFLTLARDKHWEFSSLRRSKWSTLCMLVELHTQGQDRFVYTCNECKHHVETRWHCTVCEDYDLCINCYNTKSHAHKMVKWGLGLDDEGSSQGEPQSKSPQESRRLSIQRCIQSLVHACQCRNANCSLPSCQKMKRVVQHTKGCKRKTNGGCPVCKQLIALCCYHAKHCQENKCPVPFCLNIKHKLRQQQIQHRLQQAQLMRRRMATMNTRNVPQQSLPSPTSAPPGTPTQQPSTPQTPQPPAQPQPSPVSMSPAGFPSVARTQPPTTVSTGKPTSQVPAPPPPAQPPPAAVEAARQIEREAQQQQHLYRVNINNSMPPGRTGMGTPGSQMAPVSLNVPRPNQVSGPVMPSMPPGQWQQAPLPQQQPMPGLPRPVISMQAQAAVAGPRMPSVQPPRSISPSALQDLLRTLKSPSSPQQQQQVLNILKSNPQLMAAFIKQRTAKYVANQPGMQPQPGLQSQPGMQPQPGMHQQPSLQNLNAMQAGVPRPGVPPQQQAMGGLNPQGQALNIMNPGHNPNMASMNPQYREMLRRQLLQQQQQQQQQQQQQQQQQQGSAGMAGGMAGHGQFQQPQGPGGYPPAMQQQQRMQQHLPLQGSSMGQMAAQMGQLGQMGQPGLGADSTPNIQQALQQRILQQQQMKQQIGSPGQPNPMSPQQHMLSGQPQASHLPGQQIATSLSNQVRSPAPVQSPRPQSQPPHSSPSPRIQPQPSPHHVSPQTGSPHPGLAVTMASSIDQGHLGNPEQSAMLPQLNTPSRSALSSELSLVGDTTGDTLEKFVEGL

In the case of `CNC(=O)Nc1ccc2c(c1)CCS21OC(=O)N(CC(=O)N(Cc2ccc(F)cc2)[C@@H](C)C(F)(F)F)C1=O` (some centres undefined), the inhibition result in the assay with Mus musculus [1], with Mus musculus [2], in the assay on Adipocyte [5], in the assay on Hepatocyte [6], in the assay on Adipocyte [7] and with Mus musculus [8] was “Active” throughout. In addition, the inhibition result (in the assay with Mus musculus [9]; in assay [11]; in the assay with Hepatocyte [12]; in the assay with Mus musculus [13]; in the assay on Mus musculus [14]; in the assay on Mus musculus [15]) was “Active” in each case. The inhibition entry (in assay [17]; in the assay on Mus musculus [18]; in assay [19]) was “Active” throughout. Further, in the assay on Mus musculus [3], the outcome was inactive. The inhibition entry (in the assay on Mus musculus [4]; in assay [10]; with Hepatocyte [16]) was “inactive” throughout.
